From ChEMBL document CHEMBL1139013, “Synthesis and biological evaluation of novel 9-substituted-8-hydroxyadenine derivatives as potent interferon inducers” (J Med Chem, 2006) come the findings set out here.

Common to all, as to assay type: functional
The test system of experiment [1] is Splenocyte. Nature of the experiment: Induction of IFN in C3H/HeJ mouse splenocytes at 100 nM. The method, boiled down: (§1)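 Mouse splenocytes are suspended at 2 × 10⁶ cells/mL in MEM with 5% fetal calf serum, penicillin and streptomycin. They are mixed 1:1 with compound (DMSO stock diluted 500-fold in medium) and cultured 18 h at 37 °C in 5% CO₂. Supernatants are filter-sterilized and stored at -80 °C. IFN (IU/mL) is measured by L929/vesicular stomatitis virus bioassay.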

The subject of experiment [2] is Mus musculus. Kind of experiment: Induction of IFN in BALB/c mice at 0.3 mg/kg, po.
Experiment [3] relates to Splenocyte. Nature of the experiment: Induction of IFN in C3H/HeJ mouse splenocytes at 10 nM. The method in brief:
as §1

For experiment [4], the system named is Splenocyte. Kind of experiment: Induction of IFN in C3H/HeJ mouse splenocytes at 30 nM. The method, boiled down: as §1
In experiment [5] the test system is Mus musculus. Nature of the experiment: Induction of IFN in BALB/c mice at 0.1 mg/kg, po.
Experiment [6] has as its system Splenocyte. Kind of experiment: Induction of IFN in C3H/HeJ mouse splenocytes at 3 nM. The method, boiled down:
as §1

Structures are written as SMILES.

As to `CCCCNc1nc(N)c2nc(O)n(Cc3ccc4ccccc4c3)c2n1`, the Activity in experiment [1] is on record as 17.4 IU/ml; in experiment [2], less than 5 IU/ml; in experiment [3] it was less than 0.5 IU/ml; in experiment [4] it was 7.1 IU/ml.
On to `CCCCNc1nc(N)c2nc(O)n(CC(C)C)c2n1`, for which the Activity in experiment [1] is 4.1 IU/ml; in experiment [4], less than 0.5 IU/ml.
As to `Nc1nc(NCc2ccncc2)nc2c1nc(O)n2Cc1ccccc1`, the Activity in experiment [1] is 9.1 IU/ml; in experiment [5], less than 5 IU/ml; in experiment [2], 73 IU/ml; in experiment [3] it was 2.2 IU/ml; in experiment [4], 3.9 IU/ml; in experiment [6], less than 0.5 IU/ml.
As to `Nc1nc(NCc2ccccc2)nc2c1nc(O)n2Cc1ccc(F)cc1`, the Activity was 4.5 IU/ml in experiment [1], less than 5 IU/ml in experiment [2] and less than 0.5 IU/ml in experiment [4].
Regarding `CCCCNc1nc(N)c2nc(O)n(Cc3ccc(C)nc3Cl)c2n1`, the Activity in experiment [1] is given as 3.4 IU/ml; in experiment [5] it was less than 5 IU/ml; in experiment [3], 8.4 IU/ml; in experiment [6], less than 0.5 IU/ml.
`CCCCNc1nc(N)c2nc(O)n(Cc3ccc(CCCC)cc3)c2n1`: the Activity is 11 IU/ml in experiment [1], less than 5 IU/ml in experiment [2] and less than 0.5 IU/ml in experiment [4].
Take `CCCCNc1nc(N)c2nc(O)n(Cc3ccc(C(F)(F)F)cc3)c2n1`: the Activity is 15.2 IU/ml in experiment [1]; 8 IU/ml in experiment [5]; 276 IU/ml in experiment [2]; 2.9 IU/ml in experiment [3]; 10.7 IU/ml in experiment [4]; less than 0.5 IU/ml in experiment [6].
As to `CCCCNc1nc(N)c2nc(O)n(Cc3ccc(Cl)cc3)c2n1`, the Activity in experiment [1] is 7.4 IU/ml; in experiment [5], 7 IU/ml; in experiment [2], 219 IU/ml; in experiment [3], 8.5 IU/ml; in experiment [4], 8.2 IU/ml; in experiment [6], less than 0.5 IU/ml.
As for `CCCCNc1nc(N)c2nc(O)n(CC3CCCCC3)c2n1`, the values for the Activity in experiment [1], in experiment [3] and in experiment [4] were 3.7 IU/ml, less than 0.5 IU/ml and 1.7 IU/ml, respectively.
`CCCCNc1nc(N)c2nc(O)n(Cc3ccc(O)cc3)c2n1`: the Activity in experiment [1] is 3.1 IU/ml; in experiment [2] it was 20 IU/ml; in experiment [3], 12.4 IU/ml; in experiment [6] it was less than 0.5 IU/ml.
For the compound `CCCCNc1nc(N)c2nc(O)n(Cc3ccccc3C)c2n1`, the Activity is reported as 3.6 IU/ml in experiment [1], less than 0.5 IU/ml in experiment [3] and 3 IU/ml in experiment [4].
With `CCCCNc1nc(N)c2nc(O)n(Cc3ccc(C)cc3)c2n1`, the Activity is recorded as 2 IU/ml in experiment [1]; 28 IU/ml in experiment [5]; 356 IU/ml in experiment [2]; 9.2 IU/ml in experiment [3]; 6.2 IU/ml in experiment [4]; less than 0.5 IU/ml in experiment [6].
Consider `COCCNc1nc(N)c2nc(O)n(Cc3ccccc3)c2n1`, for which the Activity is 7.1 IU/ml in experiment [1], 44 IU/ml in experiment [5], 639 IU/ml in experiment [2] and less than 0.5 IU/ml in experiment [4].
On to `CCCCNc1nc(N)c2nc(O)n(Cc3ccc(F)cc3)c2n1`, for which the Activity is on record as 4.2 IU/ml in experiment [1]; 139 IU/ml in experiment [5]; 313 IU/ml in experiment [2]; 12.8 IU/ml in experiment [3]; less than 0.5 IU/ml in experiment [6].
In the case of `CCCCNc1nc(N)c2nc(O)n(Cc3ccc(OC)cc3)c2n1`, the Activity in experiment [1] is listed as 2 IU/ml; in experiment [5] it was 73 IU/ml; in experiment [2] it was 933 IU/ml; in experiment [3] it was 6.5 IU/ml; in experiment [4], 4.7 IU/ml; in experiment [6] it was less than 0.5 IU/ml.
On to `CCCCNc1nc(N)c2nc(O)n(Cc3cccc(C)c3)c2n1`, for which the Activity is reported as 5.5 IU/ml in experiment [1], less than 0.5 IU/ml in experiment [3] and 3 IU/ml in experiment [4].
With `CCCCNc1nc(N)c2nc(O)n(Cc3cccnc3Cl)c2n1`, the Activity is reported as 5 IU/ml in experiment [1]; less than 5 IU/ml in experiment [5]; 94 IU/ml in experiment [2]; 3.7 IU/ml in experiment [3]; 16.3 IU/ml in experiment [4]; less than 0.5 IU/ml in experiment [6].
On to `CCCCNc1nc(N)c2nc(O)n(Cc3ccccc3Cl)c2n1`, for which the Activity in experiment [1] is reported as 4.5 IU/ml; in experiment [3] it was less than 0.5 IU/ml; in experiment [4], 2 IU/ml.
`Nc1nc(NCc2ccncc2)nc2c1nc(O)n2Cc1ccc(F)cc1`: the Activity in experiment [1] was 5.2 IU/ml; in experiment [5] it was 19 IU/ml; in experiment [2], 492 IU/ml; in experiment [3], 11.1 IU/ml; in experiment [6] it was less than 0.5 IU/ml.
As for `CCCCNc1nc(N)c2nc(O)n(Cc3ccccn3)c2n1`, the Activity was 9.1 IU/ml in experiment [1], less than 5 IU/ml in experiment [2], less than 0.5 IU/ml in experiment [3] and 7.4 IU/ml in experiment [4].
As to `Nc1nc(NCc2ccccc2)nc2c1nc(O)n2Cc1ccccc1`, the Activity in experiment [1] is listed as 80.4 IU/ml; in experiment [5], 203 IU/ml; in experiment [2], 398 IU/ml; in experiment [3] it was 44.4 IU/ml; in experiment [6], less than 0.5 IU/ml.
For the compound `CCCCNc1nc(N)c2nc(O)n(Cc3ccc(Cl)s3)c2n1`, the Activity in experiment [1] is reported as 7.2 IU/ml; in experiment [5], 34 IU/ml; in experiment [2], 484 IU/ml; in experiment [3] it was 8.9 IU/ml; in experiment [4], 11.3 IU/ml; in experiment [6], less than 0.5 IU/ml.
For the compound `CCCCNc1nc(N)c2nc(O)n(Cc3cnccn3)c2n1`, the Activity in experiment [1] is recorded as 4.2 IU/ml; in experiment [3], less than 0.5 IU/ml; in experiment [4] it was 2.9 IU/ml.
For `CCCCNc1nc(N)c2nc(O)n(Cc3ccccc3)c2n1`, the Activity in experiment [1] was 3.4 IU/ml; in experiment [5] it was 113 IU/ml; in experiment [2] it was 465 IU/ml; in experiment [4], less than 0.5 IU/ml.
Consider `CCCCNc1nc(N)c2nc(O)n(Cc3ccc(Cl)nc3Cl)c2n1`, for which the Activity was 5.7 IU/ml in experiment [1], 42 IU/ml in experiment [5], less than 0.5 IU/ml in experiment [3] and 14.6 IU/ml in experiment [4].
On to `CCCCNc1nc(N)c2nc(O)n(CCc3ccccc3)c2n1`, for which the Activity in experiment [1] was less than 0.5 IU/ml.
With `CCCCNc1nc(N)c2nc(O)n(Cc3ccc(OCc4ccccc4)cc3)c2n1`, the Activity in experiment [1] is recorded as 10.6 IU/ml; in experiment [4], less than 0.5 IU/ml.
In the case of `CCCCNc1nc(N)c2nc(O)n(Cc3cccc(Cl)c3)c2n1`, the results for the Activity in experiment [1], in experiment [3] and in experiment [4] were 4.4 IU/ml, less than 0.5 IU/ml and 2.8 IU/ml, respectively.
Regarding `CCCCNc1nc(N)c2nc(O)n(Cc3ccc(-c4ccccc4)cc3)c2n1`, the Activity was 3.4 IU/ml in experiment [1] and 0.5 IU/ml in experiment [4].
Regarding `CCCCNc1nc(N)c2nc(O)n(Cc3cccnc3C)c2n1`, the Activity in experiment [1] is on record as 3 IU/ml; in experiment [3], 12.8 IU/ml; in experiment [4], 8.3 IU/ml; in experiment [6] it was less than 0.5 IU/ml.
Turning to `COCCNc1nc(N)c2nc(O)n(Cc3ccc(F)cc3)c2n1`, the Activity is on record as 8.3 IU/ml in experiment [1]; 54 IU/ml in experiment [5]; 521 IU/ml in experiment [2]; less than 0.5 IU/ml in experiment [3]; 4.8 IU/ml in experiment [4].
As to `CCCCNc1nc(N)c2nc(O)n(Cc3ccc(C(C)(C)C)cc3)c2n1`, the Activity in experiment [1] is on record as 13 IU/ml; in experiment [2], less than 5 IU/ml; in experiment [3], less than 0.5 IU/ml; in experiment [4], 4.4 IU/ml.
Regarding `CCCCNc1nc(N)c2nc(O)n(Cc3ccncc3)c2n1`, the Activity in experiment [1] was 4.3 IU/ml; in experiment [5], 21 IU/ml; in experiment [3], 4.2 IU/ml; in experiment [4], 11.9 IU/ml; in experiment [6], less than 0.5 IU/ml.
In the case of `CCCCNc1nc(N)c2nc(O)n(CC(C)(C)O)c2n1`, the Activity in experiment [1] is recorded as 0.6 IU/ml; in experiment [2], less than 5 IU/ml; in experiment [4] it was less than 0.5 IU/ml.
`CCCCNc1nc(N)c2nc(O)n(Cc3cccc4ccccc34)c2n1`: the Activity in experiment [1] was 15.4 IU/ml; in experiment [5], less than 5 IU/ml; in experiment [2], 39 IU/ml; in experiment [3] it was 2.2 IU/ml; in experiment [4], 34 IU/ml; in experiment [6], less than 0.5 IU/ml.
`CCCCNc1nc(N)c2nc(O)n(Cc3ccc(F)c(F)c3)c2n1`: the Activity in experiment [1] is listed as 7.1 IU/ml; in experiment [5] it was 35 IU/ml; in experiment [2], 338 IU/ml; in experiment [3], 6.4 IU/ml; in experiment [4], 14.7 IU/ml; in experiment [6], less than 0.5 IU/ml.
`CCCCNc1nc(N)c2nc(O)n(Cc3ccc(Cl)c(Cl)c3)c2n1`: the Activity is 10 IU/ml in experiment [1]; less than 5 IU/ml in experiment [5]; 136 IU/ml in experiment [2]; 0.8 IU/ml in experiment [3]; less than 0.5 IU/ml in experiment [6].
In the case of `CCCCNc1nc(N)c2nc(O)n(Cc3cnccc3Cl)c2n1`, the Activity in experiment [1] is recorded as 4.2 IU/ml; in experiment [4] it was less than 0.5 IU/ml.
